In brackets after ≈: the same amount, converted by molar mass.
What was measured:
Adenosine receptor A2b [1] = biological target: T1, Adenosine receptor A2b (Homo sapiens, UniProt P29275); assay: Displacement of [3H]DPCPX from human cloned adenosine A2B receptor expressed in HEK293 cells; type: cell-based
T1 sequence (P29275 whole entry): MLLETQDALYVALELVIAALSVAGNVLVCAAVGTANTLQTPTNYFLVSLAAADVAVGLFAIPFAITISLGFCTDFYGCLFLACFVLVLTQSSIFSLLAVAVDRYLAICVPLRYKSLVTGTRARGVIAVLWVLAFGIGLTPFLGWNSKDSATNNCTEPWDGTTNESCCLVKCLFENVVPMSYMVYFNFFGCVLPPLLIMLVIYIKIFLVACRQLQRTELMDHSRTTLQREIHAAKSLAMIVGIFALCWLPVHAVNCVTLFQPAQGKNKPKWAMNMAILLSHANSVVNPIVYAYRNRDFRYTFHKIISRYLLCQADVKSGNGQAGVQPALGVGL

Adenosine receptor A2a [2] = biological target: T2, Adenosine receptor A2a (Homo sapiens, UniProt P29274); assay: Displacement of [3H]ZM241385 from human cloned adenosine A2A receptor expressed in human HeLa cells at 1 uM; type: cell-based
T2 sequence (P29274 whole entry): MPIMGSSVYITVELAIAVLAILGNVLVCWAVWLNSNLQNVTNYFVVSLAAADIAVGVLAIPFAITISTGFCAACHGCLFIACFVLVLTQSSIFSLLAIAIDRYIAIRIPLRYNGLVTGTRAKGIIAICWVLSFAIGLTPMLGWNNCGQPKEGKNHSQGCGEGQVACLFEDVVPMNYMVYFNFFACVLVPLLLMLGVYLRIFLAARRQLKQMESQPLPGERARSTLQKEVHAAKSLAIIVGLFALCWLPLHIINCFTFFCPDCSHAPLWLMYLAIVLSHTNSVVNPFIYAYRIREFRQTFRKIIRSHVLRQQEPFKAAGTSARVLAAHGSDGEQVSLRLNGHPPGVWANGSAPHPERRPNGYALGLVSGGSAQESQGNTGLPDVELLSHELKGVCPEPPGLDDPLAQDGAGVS
Outline: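 HeLa membranes (10 µg) in 50 mM Tris–HCl, 1 mM EDTA, 10 mM MgCl2, 2 U/mL adenosine deaminase, pH 7.4; 3 nM [3H]ZM241385, 25 °C; NECA for nonspecific binding; filtration with 4× ice-cold washes, scintillation counting; percent radioligand displacement at 1 µM.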

Adenosine receptor A2a [3] = biological target: T2, Adenosine receptor A2a; assay: Displacement of [3H]ZM241385 from human cloned adenosine A2A receptor expressed in human HeLa cells; type: cell-based
HeLa [4] = assay: Selectivity index, ratio of Ki for human cloned adenosine A2A receptor expressed in human HeLa cells to Ki for human cloned adenosine A2B receptor expressed in HEK293 cells; type: cell-based
Outline: (§1)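 SI is the ratio of Ki values. […] A1 in CHO cells: [3H]DPCPX 2 nM. A2A in HeLa cells: [3H]ZM241385 3 nM. A2B in HEK-293 cells: [3H]DPCPX 25 nM. A3 in HeLa cells: [3H]NECA 30 nM. Filtration and scintillation counting.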

Adenosine receptor A1 = biological target: T3, Adenosine receptor A1 (Homo sapiens, UniProt P30542); assay: Displacement of [3H]DPCPX from human cloned adenosine A1 receptor expressed in CHO cells; type: cell-based
T3 sequence (P30542 whole entry): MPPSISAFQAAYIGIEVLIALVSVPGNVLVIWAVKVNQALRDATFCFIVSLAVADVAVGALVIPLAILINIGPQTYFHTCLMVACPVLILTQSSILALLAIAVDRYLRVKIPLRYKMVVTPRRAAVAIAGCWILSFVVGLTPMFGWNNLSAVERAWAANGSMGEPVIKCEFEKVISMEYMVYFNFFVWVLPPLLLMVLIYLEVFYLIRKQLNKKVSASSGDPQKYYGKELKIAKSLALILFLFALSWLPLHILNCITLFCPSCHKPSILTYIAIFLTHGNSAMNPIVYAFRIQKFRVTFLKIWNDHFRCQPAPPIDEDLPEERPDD

Adenosine receptor A3 [5] = biological target: T4, Adenosine receptor A3 (Homo sapiens, UniProt P0DMS8); assay: Displacement of [3H]NECA from human cloned adenosine A3 receptor expressed in human HeLa cells at 1 uM; type: cell-based
T4 sequence (P0DMS8 whole entry): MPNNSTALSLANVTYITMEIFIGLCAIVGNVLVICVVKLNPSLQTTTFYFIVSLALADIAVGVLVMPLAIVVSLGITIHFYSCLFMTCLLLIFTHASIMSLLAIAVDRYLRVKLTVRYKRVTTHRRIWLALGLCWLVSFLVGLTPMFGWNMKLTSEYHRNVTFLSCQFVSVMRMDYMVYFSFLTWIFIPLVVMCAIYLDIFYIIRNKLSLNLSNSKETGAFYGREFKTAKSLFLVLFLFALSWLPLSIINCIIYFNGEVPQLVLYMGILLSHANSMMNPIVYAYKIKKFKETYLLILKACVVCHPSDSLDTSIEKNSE

[6] = Methanol-water partition coefficient, log K by RP-HPLC; type: physicochemical
Outline: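 Reverse-phase HPLC with water–methanol 40/60 (v/v) mobile phase at 1.0 ml/min; dead time from KI in methanol; retention times in minutes; log k from capacity factor taken as lipophilicity index.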

[7] = Solubility in 50 mM Tris/HCl buffer at pH 7.4 by turbidimetric method; type: physicochemical
Outline: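 DMSO stock added stepwise (about 14 additions) to 50 mM Tris/HCl pH 7.4 at room temperature, final DMSO below 5%; precipitation detected as UV absorbance rise at 600–800 nm; solubility limit from bilinear fit of absorbance versus DMSO.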

Adenosine receptor A3 [8] = biological target: T4, Adenosine receptor A3; assay: Displacement of [3H]NECA from human cloned adenosine A3 receptor expressed in human HeLa cells; type: cell-based
Adenosine receptor A2a [9] = biological target: Adenosine receptor A2a (Rattus norvegicus, UniProt P30543); assay: Antagonist activity at adenosine A2A receptor in Sprague-Dawley rat aorta assessed as inhibition of phenylephrine-induced contraction; type: functional, tissue-based; details: read-out: pA2 (converted)
Chain of Adenosine receptor A2a (Rattus norvegicus, UniProt P30543) (P30543 whole entry): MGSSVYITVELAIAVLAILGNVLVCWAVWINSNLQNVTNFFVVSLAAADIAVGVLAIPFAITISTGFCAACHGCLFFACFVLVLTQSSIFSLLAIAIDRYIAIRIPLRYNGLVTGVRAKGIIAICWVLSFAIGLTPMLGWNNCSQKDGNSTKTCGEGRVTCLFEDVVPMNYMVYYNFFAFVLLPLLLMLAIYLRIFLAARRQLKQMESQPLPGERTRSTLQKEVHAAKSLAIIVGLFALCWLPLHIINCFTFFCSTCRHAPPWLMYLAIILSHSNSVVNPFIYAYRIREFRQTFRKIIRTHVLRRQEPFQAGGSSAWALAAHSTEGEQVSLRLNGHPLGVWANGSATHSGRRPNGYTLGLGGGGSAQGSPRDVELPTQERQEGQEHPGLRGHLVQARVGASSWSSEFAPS
Outline: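 Aorta from male Sprague-Dawley rats (200–250 g), cut into 4 mm rings in Krebs solution at 37 °C with carbogen, 2 g basal tension, stabilised 60 min. Rings were contracted with phenylephrine, then antagonist was incubated for 30 min before cumulative NECA relaxation curves. pA2 = log((EC50'/EC50) − 1) − log C, from NECA EC50 with and without antagonist.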

HEK293 = assay: Selectivity index, ratio of Ki for human cloned adenosine A1 receptor expressed in CHO cells to Ki for human cloned adenosine A2B receptor expressed in HEK293 cells; type: cell-based; outline: as §1
HeLa [10] = assay: Selectivity index, ratio of Ki for human cloned adenosine A3 receptor expressed in human HeLa cells to Ki for human cloned adenosine A2B receptor expressed in HEK293 cells; type: cell-based; outline: as §1
Adenosine receptor A2b [11] = biological target: T5, Adenosine receptor A2b (Rattus norvegicus, UniProt P29276); assay: Antagonist activity at adenosine A2B receptor in Wistar-Kyoto rat distal colon; details: read-out: pA2 (converted)
T5 sequence (P29276 whole entry): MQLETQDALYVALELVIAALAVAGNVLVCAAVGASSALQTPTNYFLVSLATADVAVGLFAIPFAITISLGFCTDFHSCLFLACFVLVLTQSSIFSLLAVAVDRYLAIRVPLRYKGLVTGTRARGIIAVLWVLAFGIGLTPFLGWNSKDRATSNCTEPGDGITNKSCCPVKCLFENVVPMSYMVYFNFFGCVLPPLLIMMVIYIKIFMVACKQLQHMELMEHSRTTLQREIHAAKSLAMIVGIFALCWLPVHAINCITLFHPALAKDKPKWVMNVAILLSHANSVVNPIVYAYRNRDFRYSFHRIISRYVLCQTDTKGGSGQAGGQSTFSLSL

SMILES | Ki (Adenosine receptor A2b [1]) | Ki (Adenosine receptor A2a [3]) | Ratio Ki (HeLa [4]) | also measured
Cc1ccc(-c2cc3c(c(=O)n(C)c(=O)n3C)n2O)cc1 | 2.24 µM |  |  | inhibition (Adenosine receptor A2a [2]): 8%
CCCn1c(=O)c2[nH]c(-c3ccc(S(C)(=O)=O)cc3)c(O)c2n(C)c1=O | 0.064 µM | 0.468 µM | 7.3 | Ki (Adenosine receptor A1): 0.24 µM; inhibition (Adenosine receptor A3 [5]): 7%
CCCn1c(=O)c2[nH]c(-c3ccc(C)cc3)c(O)c2n(CCC)c1=O | 0.089 µM | 0.089 µM | 1 | log K [6]: 0.83; solubility kinetic [7]: 0.03 mg/mL (≈ 87.9 µM)
CCCn1c(=O)c2c(cc(-c3ccc(C)cc3)n2O)n(CCC)c1=O | 0.589 µM | 0.398 µM | 0.66 | 
Cn1c(=O)c2[nH]c(-c3ccc(S(C)(=O)=O)cc3)c(O)c2n(C)c1=O | 0.068 µM | 0.692 µM | 10.2 | 
CCCn1c(=O)c2c(cc(-c3ccccc3)n2O)n(CCC)c1=O | 0.676 µM |  |  | inhibition (Adenosine receptor A2a [2]): 32%; Ki (Adenosine receptor A1): 0.025 µM; inhibition (Adenosine receptor A3 [5]): 30%
CCCn1c(=O)c2[nH]c(-c3ccccc3)cc2n(CCC)c1=O | 0.229 µM | 0.646 µM | 2.8 | Ki (Adenosine receptor A1): 0.034 µM; Ki (Adenosine receptor A3 [8]): 0.096 µM
CCCn1c(=O)c2[nH]c(-c3ccc(OC)cc3)c(O)c2n(CCC)c1=O | 0.024 µM | 0.148 µM | 6.2 | log K [6]: 0.51; solubility kinetic [7]: 0.12 mg/mL (≈ 336 µM)
CCCn1c(=O)c2c(cc(-c3ccc(OC)cc3)n2O)n(CCC)c1=O | 0.479 µM | 0.631 µM | 1.3 | 
CCCn1c(=O)c2[nH]c(-c3ccc(S(C)(=O)=O)cc3)c(O)c2n(CCC)c1=O | 0.0065 µM | 0.028 µM | 4.3 | Ki (Adenosine receptor A1): 0.063 µM; Ki (Adenosine receptor A3 [8]): 0.295 µM
Cn1c(=O)c2[nH]c(-c3ccccc3)c(O)c2n(C)c1=O | 0.288 µM | 1.47 µM | 5.1 | 
CCCn1c(=O)c2[nH]c(-c3ccc([N+](=O)[O-])cc3)c(O)c2n(CCC)c1=O | 0.05 µM | 0.145 µM | 2.9 | 
Cc1ccc(-c2cc3c([nH]2)c(=O)n(C)c(=O)n3C)cc1 | 0.457 µM | 0.126 µM | 0.28 | 
CCCn1c(=O)c2[nH]c(-c3ccco3)c(OS(=O)(=O)O)c2n(CCC)c1=O | 0.035 µM | 0.408 µM | 11.7 | 
CCCn1c(=O)c2[nH]c(-c3ccc(C(C)=O)cc3)c(O)c2n(CCC)c1=O | 0.071 µM | 0.324 µM | 4.6 | 
CCCn1c(=O)c2[nH]c(-c3ccc(OCC(=O)N4CCN(Cc5ccccc5)CC4)cc3)cc2n(CCC)c1=O |  |  | 42 | Ki (Adenosine receptor A1): 0.043 µM; inhibition (Adenosine receptor A3 [5]): 5%; log K [6]: 0.93; solubility kinetic [7]: 0.002 mg/mL (≈ 3.68 µM)

SMILES | Ki (Adenosine receptor A2b [1]) | Ki (Adenosine receptor A2a [3]) | Ratio Ki (HeLa [4]) | also measured
CCCn1c(=O)c2[nH]c(-c3ccc(C(=O)O)cc3)c(O)c2n(CCC)c1=O | 0.338 µM | 0.933 µM | 2.8 | 
Cn1c(=O)c2[nH]c(-c3ccccc3)cc2n(C)c1=O | 0.182 µM | 0.479 µM | 2.6 | 
Cc1ccc(-c2[nH]c3c(=O)n(C)c(=O)n(C)c3c2O)cc1 | 0.513 µM | 2.45 µM | 4.8 | 
CCCn1c(=O)c2[nH]c(-c3ccc(OCC(=O)Nc4ccc(Br)cc4)cc3)c(O)c2n(CCC)c1=O | 0.001 µM | 0.1 µM | 100 | Kb (Adenosine receptor A2a [9]): 0.224 µM; Ki (Adenosine receptor A1): 0.079 µM; Ki (Adenosine receptor A3 [8]): 1.29 µM; Ratio Ki (HEK293): 79; Ratio Ki (HeLa [10]): 1290; Kb (Adenosine receptor A2b [11]): 0.000468 µM
CCCn1c(=O)c2[nH]c(-c3ccc(C)cc3)cc2n(CCC)c1=O | 0.199 µM | 0.631 µM | 3.2 | log K [6]: 0.97; solubility kinetic [7]: 0.006 mg/mL (≈ 18.4 µM)
CCCn1c(=O)c2[nH]c(-c3ccc(O)cc3)c(O)c2n(CCC)c1=O | 0.011 µM | 0.118 µM | 10.7 | 
CCCn1c(=O)c2[nH]c(-c3ccc(O)cc3)cc2n(CCC)c1=O | 0.044 µM | 0.048 µM | 1.1 | 
CCCn1c(=O)c2c(cc(-c3ccc(O)cc3)n2O)n(CCC)c1=O | 0.115 µM | 0.102 µM | 0.89 | 
CCCn1c(=O)c2[nH]c(-c3ccc(N)cc3)c(O)c2n(CCC)c1=O | 0.019 µM | 0.166 µM | 8.7 | log K [6]: 0.96; solubility kinetic [7]: 0.03 mg/mL (≈ 87.6 µM)
CCCn1c(=O)c2[nH]c(-c3ccccc3)c(O)c2n(CCC)c1=O | 0.054 µM | 0.05 µM | 0.93 | Ki (Adenosine receptor A1): 0.083 µM; Ki (Adenosine receptor A3 [8]): 0.182 µM
Cn1c(=O)c2c(cc(-c3ccccc3)n2O)n(C)c1=O | 1.66 µM |  |  | inhibition (Adenosine receptor A2a [2]): 12%
CCCn1c(=O)c2[nH]c(-c3ccc(N)cc3)cc2n(CCC)c1=O | 0.0089 µM | 0.162 µM | 18.2 | log K [6]: 1.21; solubility kinetic [7]: 0.006 mg/mL (≈ 18.4 µM)
CCCn1c(=O)c2[nH]c(-c3ccc(OC)cc3)cc2n(CCC)c1=O | 0.49 µM | 0.199 µM | 0.41 | log K [6]: 0.71; solubility kinetic [7]: 0.028 mg/mL (≈ 82 µM)
CCCn1c(=O)c2[nH]c(-c3ccc(OCC(=O)Nc4ccc(Br)cc4)cc3)cc2n(CCC)c1=O |  |  | 14 | Ki (Adenosine receptor A1): 0.021 µM; Ki (Adenosine receptor A3 [8]): 0.199 µM
CCCn1c(=O)c2[nH]c(-c3ccco3)c(O)c2n(CCC)c1=O | 0.023 µM | 0.104 µM | 4.5 | 
CCCn1c(=O)c2c(cc(-c3ccc(N)cc3)n2O)n(CCC)c1=O | 0.155 µM | 0.24 µM | 1.5 | 

Source: ChEMBL document CHEMBL1142545, “1,3-Dialkyl-8-(hetero)aryl-9-OH-9-deazaxanthines as potent A2B adenosine receptor antagonists: design, synthesis, structure-affinity and structure-selectivity relationships” (Bioorg Med Chem, 2008)
